Measured values reported in ChEMBL document CHEMBL1914430, “Synthesis of some new 1,3,5-trisubstituted pyrazolines bearing benzene sulfonamide as anticancer and anti-inflammatory agents” (Bioorg Med Chem Lett, 2011).

Legend:
Format in all cases: functional
OVCAR-5 = assay: Anticancer activity against human OVCAR5 cells after 48 hrs; conditions: OVCAR-5, 48 h
In short: (§1)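 NCI 60-line panel protocol with a 48 h incubation. Per line: GI50 = concentration giving 50% decrease in net cell growth; TGI = total growth inhibition; LC50 = net 50% loss of initial cells. When the level was not reached or was exceeded, the value is given as greater or less than the highest or lowest concentration tested.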

IGROV-1 = assay: Anticancer activity against human IGROV1 cells after 48 hrs; conditions: IGROV-1, 48 h
In short: (§2)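 NCI Drug Evaluation Branch 60-cell-line screen across leukemia, melanoma, lung, colon, CNS, ovarian, renal, prostate and breast panels. The incubation period is 48 h. Parameters are derived from dose–response data: GI50 is the concentration giving 50% decrease in net growth, TGI is total growth inhibition, and LC50 is net 50% loss of initial cells. Values beyond the tested range are reported as greater or less than the maximum or minimum concentration.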

SK-OV-3 = assay: Anticancer activity against human SKOV3 cells after 48 hrs; conditions: SK-OV-3, 48 h; in short: as §1
NCI-H23 = assay: Anticancer activity against human NCI-H23 cells after 48 hrs; conditions: NCI-H23, 48 h; in short: as §1
HL-60(TB) = assay: Anticancer activity against human HL-60(TB) cells after 48 hrs; conditions: HL-60, 48 h
In short: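 NCI 60-cell-line panel protocol: cells exposed to compound for 48 h. Initial one-dose screen at 10⁻⁵ M. GI50 = concentration giving 50% decrease in net cell growth. TGI = concentration giving total growth inhibition. LC50 = concentration giving net 50% loss of initial cells at the end of incubation. A value not reached or exceeded is reported as greater or less than the highest or lowest concentration tested.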

NCI-H226 = assay: Anticancer activity against human NCI-H226 cells after 48 hrs; conditions: NCI-H226, 48 h; in short: as §1
K562 = assay: Anticancer activity against human K562 cells after 48 hrs; conditions: K562, 48 h; in short: as §2
SNB-19 = assay: Anticancer activity against human SNB19 cells after 48 hrs; conditions: SNB-19, 48 h; in short: as §1
T47D = assay: Anticancer activity against human T47D cells after 48 hrs
In short: (§3)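 NCI ~60 human tumour cell line panel with a 48 h incubation. GI50 is the concentration giving a 50% fall in net growth, TGI gives total growth inhibition, and LC50 gives a net 50% loss of initial cells. An effect not reached or exceeded is reported as greater or less than the highest or lowest concentration tested.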

SF-539 = assay: Anticancer activity against human SF539 cells after 48 hrs; conditions: SF-539, 48 h; in short: as §1
SNB-75 = assay: Anticancer activity against human SNB75 cells after 48 hrs; conditions: SNB-75, 48 h; in short: as §1
MDA-MB-435 = assay: Anticancer activity against human MDA-MB-435 cells after 48 hrs; conditions: MDA-MB-435, 48 h; in short: as §2
SK-MEL-28 = assay: Anticancer activity against human SK-MEL-28 cells after 48 hrs; conditions: SK-MEL-28, 48 h; in short: as §1
NCI-H322M = assay: Anticancer activity against human NCI-H322M cells after 48 hrs; in short: as §1
OVCAR-3 = assay: Anticancer activity against human OVCAR3 cells after 48 hrs; conditions: OVCAR-3, 48 h; in short: as §1
OVCAR-4 = assay: Anticancer activity against human OVCAR4 cells after 48 hrs; conditions: OVCAR-4, 48 h; in short: as §1
NCI/ADR-RES = assay: Anticancer activity against human NCI/ADR-RES cells after 48 hrs; in short: as §1
DU-145 = assay: Anticancer activity against human DU145 cells after 48 hrs; conditions: DU-145, 48 h; in short: as §2
MDA-MB-468 = assay: Anticancer activity against human MDA-MB-468 cells after 48 hrs; conditions: MDA-MB-468, 48 h; in short: as §2
SF-268 = assay: Anticancer activity against human SF268 cells after 48 hrs; conditions: SF-268, 48 h; in short: as §1
SW-620 = assay: Anticancer activity against human SW620 cells after 48 hrs; conditions: SW-620, 48 h; in short: as §1
[1] = Anticancer activity against human Hs 578T cells after 48 hrs; in short: as §2
RXF 393 = assay: Anticancer activity against human RXF393 cells after 48 hrs; conditions: RXF 393, 48 h; in short: as §1
UACC-62 = assay: Anticancer activity against human UACC62 cells after 48 hrs; conditions: UACC-62, 48 h; in short: as §3
SR = assay: Anticancer activity against human SR cells after 48 hrs; in short: as §1
Rattus norvegicus = assay: Antiinflammatory activity in Wistar rat assessed as inhibition of carrageenan-induced hind paw edema at 20 mg/kg, po administered 30 mins before carrageenan challenge measured after 5 hrs by plethysmometer
In short: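 Wistar rats of either sex, 150–175 g, fasted 16 h, n = 6 per group. Compound given orally at 20 mg/kg as a suspension in 1% CMC in water (10 mL/kg); controls got vehicle only. After 30 min, 0.1 mL of 1% carrageenan in saline was injected subplantar into the left hind paw. Paw volume was measured by plethysmometer at 0, 3 and 5 h. Inhibition = (1 − Vt/Vc) × 100, reported as mean ± SEM.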

HCC 2998 = assay: Anticancer activity against human HCC2998 cells after 48 hrs; conditions: HCC 2998, 48 h; in short: as §2
[2] = read-out: LC50 (the source's name)

Cc1cc(O)c(C2=NN(c3ccc(S(N)(=O)=O)cc3)C(/C=C/c3ccccc3)C2)cc1Cl (centres undefined)
GI50 (OVCAR-5): 3.18 µM | LC50 (OVCAR-5): 38.3 µM | TGI (OVCAR-5): 14.7 µM | GI50 (IGROV-1): 4.32 µM | LC50 (net 50% loss of initial cells) (IGROV-1): 68.7 µM | TGI (IGROV-1): 19.8 µM | GI50 (SK-OV-3): 5.52 µM | TGI (SK-OV-3): 17.9 µM | CC50 (SK-OV-3; [2]): 42.7 µM | GI50 (NCI-H23): 1.68 µM | LC50 (concentration killing 50% of initial cells) (NCI-H23): 35.4 µM | TGI (NCI-H23): 12.5 µM | GI50 (HL-60(TB)): 68.3 µM | LC50 (HL-60(TB)): > 100 µM | TGI (HL-60(TB)): 100 µM | GI50 (NCI-H226): 5.21 µM | TGI (NCI-H226): 19.2 µM | CC50 (NCI-H226; [2]): 51.8 µM | GI50 (K562): 11.6 µM | LC50 (concentration killing 50% of initial cells) (K562): > 100 µM | TGI (K562): 87.5 µM | GI50 (SNB-19): 7.84 µM | TGI (SNB-19): 19.9 µM | CC50 (SNB-19; [2]): 44.7 µM | GI50 (T47D): 3.38 µM | TGI (T47D): 14.7 µM | CC50 (T47D; [2]): 44.5 µM | GI50 (SF-539): 2.98 µM | LC50 (concentration causing net 50% loss of initial cells) (SF-539): 37.5 µM | TGI (SF-539): 14 µM | GI50 (SNB-75): 3.39 µM | TGI (SNB-75): 16.1 µM | CC50 (SNB-75; [2]): 44.4 µM | GI50 (MDA-MB-435): 8.87 µM | TGI (MDA-MB-435): 24 µM | CC50 (MDA-MB-435; [2]): 59.5 µM | GI50 (SK-MEL-28): 10.9 µM | TGI (SK-MEL-28): 23.8 µM | CC50 (SK-MEL-28; [2]): 52 µM | GI50 (NCI-H322M): 5.73 µM | LC50 (net 50% loss of initial cells) (NCI-H322M): > 100 µM | TGI (NCI-H322M): 27.5 µM | GI50 (OVCAR-3): 11.5 µM | LC50 (concentration giving 50% net loss of initial cells) (OVCAR-3): 70.2 µM | TGI (OVCAR-3): 28.4 µM | GI50 (OVCAR-4): 3.74 µM | LC50 (OVCAR-4): 48.6 µM | TGI (OVCAR-4): 18.9 µM | GI50 (NCI/ADR-RES): 9.26 µM | TGI (NCI/ADR-RES): 22.7 µM | CC50 (NCI/ADR-RES; [2]): 53 µM | GI50 (DU-145): 14.1 µM | LC50 (concentration causing net 50% loss of initial cells) (DU-145): > 100 µM | TGI (DU-145): 38.6 µM | GI50 (MDA-MB-468): 3.94 µM | TGI (MDA-MB-468): 13.8 µM | CC50 (MDA-MB-468; [2]): 37.2 µM | GI50 (SF-268): 5.63 µM | LC50 (concentration killing 50% of initial cells) (SF-268): 46.7 µM | TGI (SF-268): 19.5 µM | GI50 (SW-620): 11.7 µM | TGI (SW-620): 31.3 µM | CC50 (SW-620; [2]): 84 µM | GI50 [1]: 12.3 µM | TGI [1]: 49.7 µM | CC50 [1, 2]: > 100 µM | GI50 (RXF 393): 6.69 µM | LC50 (RXF 393): 52.6 µM | TGI (RXF 393): 20.2 µM | GI50 (UACC-62): 2.89 µM | LC50 (UACC-62): 34 µM | TGI (UACC-62): 11.4 µM | GI50 (SR): 12.7 µM | LC50 (concentration killing 50% of initial cells) (SR): 89.7 µM | TGI (SR): 33.8 µM | inhibition in vivo at 20 mg/kg (Rattus norvegicus): 71.4% | GI50 (HCC 2998): 9.89 µM | LC50 (net 50% loss of initial cells) (HCC 2998): 92.5 µM | TGI (HCC 2998): 30.3 µM
